# Dynein transport – dynein cargo transport inhibition. 3617.4 mouse cells, GR-EGFP nuclear translocation imaging; test concentration mostly 20 µM; stimulated with dexamethasone, 1 µM; stronger effect = lower value. z-score, hits read low. actives 0.47% (n = 220,000). AID 1381;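 active means plate z-score of nuclear minus cytoplasmic receptor signal below a set negative limit, without overly bright fluorescence or cell loss, cut at about -3.5 in these data, passing the limit was not always enough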;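 further: z-score of nuclear minus cytoplasmic ring GR-EGFP intensity difference per well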
#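 Buffer or medium: tet-free, stripped-serum medium; reagent: dexamethasone at 1.0 µM final, 30 min; incubation: 48 h induction, 1 h compound, 30 min dex at 37 °C; measured by: formaldehyde fixation, Hoechst nuclear stain, 10x automated fluorescence imaging; read-out: nuclear-to-cytoplasmic GR-EGFP distribution per well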
# MT stabilize HCS – microtubule stabilization, imaging screen. HeLa tubulin immunostaining HCS, 24 h; share of cells brighter than vehicle mean+2SD. % tubulin-high responders, % at 10 µM. actives 0.83% (n = 200,000);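 active means plate Z-score above 3 for both tubulin-high and condensed-nucleus cell shares, with cell loss under 80%, at 10 µM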;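 further: anti alpha tubulin signal scored within the nucleus-defined area of each cell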
# CHOP inh – CHOP inhibition in unfolded protein response | CHO-K1 CHOP-promoter luciferase, tunicamycin-induced, 15-18 h | inhibition, % at 10 µM | actives 3.8% (n = 220,000);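 active means compounds that reduced the stress-induced luciferase reporter signal by more than about 70% of percent inhibition, limit read from the data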;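 further: 0% = tunicamycin plus vehicle and 100% = wells without tunicamycin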
# Autophagy HCS – modulators of autophagy; actives 0.98% (n = 190,000); calls only at 10 µM (by protocol); MEF GFP-LC3 puncta imaging; test concentration mostly 10 µM; AID 463193;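 active means percentage of spot-positive cells more than 3 SD above its plate mean, without a fluorescence outlier flag or 80% toxicity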;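 further: spot-positive cell cutoff set from DMSO-treated cells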
# Lmaj promast – reduces viability of Leishmania major promastigotes; AID 1063; actives 9% (n = 200,000); resazurin fluorescence viability; inhibition, % at 10 µM; in the data active means inhibition above about 50%;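 further: promastigotes grown with compound for 44 hours at 28 °C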
# b-catenin transl – modulators of beta-catenin nuclear translocation | AID 1665 | nuclear translocation activity, % at 5 µM | HeLa beta-catenin nuclear translocation, immunofluorescence imaging | actives 0.3% (n = 190,000);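 active means nuclear translocation activity above 50% at 5 µM, with a well cell count of 50 or more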;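 further: per-cell ratio of nuclear to cytoplasmic median beta-catenin stain intensity; plate controls were DMSO negative control for no effect and GSK-3 inhibitor IX positive control for full effect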
#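 assay system = human HeLa cells, endogenous beta-catenin | times = compound treatment 24 h, 37°C, 5% CO2 | detection = Anti-beta-catenin immunofluorescence on PFA-fixed, Triton-permeabilized cells, DAPI nuclei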
# * marks the source's active call; other numbers are inactive results; i = inactive; / = no result given; + = active, no number. Rows were chosen to be rich in hits. Some 12% of all compounds tested hit in one or more screens of this group.
SMILES,Dynein transport,MT stabilize HCS,CHOP inh,Autophagy HCS,Lmaj promast,b-catenin transl
Cc1ccc(S(=O)(=O)Oc2ccc(/C=N/N=C3/NC(=O)C(CC(=O)O)S3)cc2)cc1 (stereo unspecified),/,/,/,/,/,0
COc1ccc(NC(=O)CC2C(=O)N(c3ccc(Cl)cc3)C(=S)N2CCc2ccccn2)cc1 (stereo unspecified),-0.32,2,25,i,18,2
Cc1cccc(NC(=O)c2ccc(CN3CCN(Cc4ccccc4)CC3)cc2)c1,-0.45,3,-12,i,100*,1
CCc1ccc(-c2cc(C(=O)N/N=C/c3ccccn3)[nH]n2)cc1,-0.32,4,40,i,74*,-2
CC(C)c1ccccc1-n1c(SCC(=O)c2ccc3c(c2)NC(=O)CO3)nc2ccccc2c1=O,-0.77,4,23,i,67*,2
O=C(CSCc1c(Cl)cccc1Cl)Nc1ccc2c(c1)OCCO2,0.034,3,-10,i,7,2
CC(C)/C=N/Nc1nc(-c2ccc(Br)cc2)cs1,1.2,2,-15,i,37,-1
Cn1ccc(C(=O)OCC(=O)Nc2cccc3ccccc23)n1,-0.93,2,57,i,-2,1
Cc1ccc(-n2nnnc2SCC(=O)Nc2ncc(Cc3ccccc3Cl)s2)cc1,0.071,3,-23,i,1,0
O=C(CCC(=O)N1CCN(S(=O)(=O)c2ccc(Cl)cc2)CC1)Nc1cccc(Br)c1,-0.071,2,44,i,6,2
Cn1cnnc1SCC(=O)N1c2ccccc2-c2c(ssc2=S)C1(C)C,/,/,/,/,/,-2
CCOC(=O)C1(Cc2cccc(OC)c2)CCN(Cc2cc(OC)ccc2OC)CC1,-0.043,3,23,i,28,0
C=CCNC(=O)C1CC2Cn3c(nc4cc5ccccc5cc43)C2N1C (stereo unspecified),2.4,/,-13,/,/,-3
CCCn1c(=N)n(CCOc2ccc(OC)cc2)c2ccccc21,0.31,1,-9,i,94*,-1
CCC1(C)Cc2ccccc2-c2nc(NCCO)n(-c3ccc(C)cc3)c(=O)c21 (stereo unspecified),0.093,0,-4,i,63*,-2
Cc1cc2cc(CN(CCCO)S(=O)(=O)c3cccc4nsnc34)c(=O)[nH]c2cc1C,-0.58,5,31,i,4,-2
O=C1C2C(c3ccccc3)=NN(c3ccccc3)C2C(=O)N1c1ccccc1 (stereo unspecified),-0.56,1,73*,i,59*,/
c1cn2cc(CN3CCOCC3)nc2s1,-0.12,2,-8,i,-10,-5
CCOC(=O)c1c(C)oc2c1c(CN1CCN(C(=O)OCC)CC1)c(O)c1ccccc12,-1.6,5,-10,i,29,-1
O=C(Nc1scc(-c2ccccc2)c1C(=O)O)c1ccco1,0.17,2,73*,i,-9,-1
O=C(NC1CC2CCCC(C1)N2CC(=O)N1CCCc2ccccc21)C1CCCCC1 (stereo unspecified),2.8,6,26,i,57*,-2
CC(c1ccccc1)N1CCn2c(nc3cc(NC(=O)c4cccs4)ccc32)C1 (stereo unspecified),-0.29,4,-2,i,99*,-4
CCNC(=O)NC(=O)C(C)Oc1ccc(Br)cc1Br (stereo unspecified),-0.048,2,12,i,0,-2
Cc1ccc(-c2c[n+](CC(=O)c3ccc(Br)cc3)c3n2CCCCC3)cc1,0.4,5,-9,i,100*,-2
O=C1CN(c2nc3nonc3nc2N2CCCCC2)CCN1,0.36,1,-4,i,-8,0
SMILES,Dynein transport,MT stabilize HCS,CHOP inh,Autophagy HCS,Lmaj promast,b-catenin transl
Cc1ccc(-c2nc(NCCN3CCOCC3)c3ccccc3n2)cc1,-0.91,2,-22,i,81*,1
CCOC(=O)C1(Cc2cccc(OC)c2)CCN(Cc2ccccc2)CC1,0.094,3,-8,i,27,-1
COc1cccc(C2C(C(=O)c3cccs3)=C(O)C(=O)N2CCCn2ccnc2)c1OC (stereo unspecified),/,/,/,/,/,-2
O=C(CSc1nnc(NC2CCCCC2)s1)Nc1ccc2c(c1)C(=O)c1ccccc1C2=O,0.22,2,34,i,36,0
O=C(O)c1cccnc1SC1CC(=O)N(c2ccccc2)C1=O (stereo unspecified),-0.085,/,-1,/,/,0
S=C(Nc1ccccc1)N1CCn2cccc2C1c1cccnc1 (stereo unspecified),-1.3,6,9,i,86*,-2
COCCn1c(C)cc(C(=O)CSc2cc(C)c3ccccc3n2)c1C,3.1,4,17,i,7,-1
Cc1nnc(SCC(=O)Nc2sc3c(c2C(=O)c2ccccc2)CCCC3)s1,0.098,1,59,i,89*,-1
Cc1cc(N2CCN(Cc3nc(-c4ccc(F)cc4)oc3C)CC2)cc(C)n1,-0.81,5,4,i,93*,-1
Cc1cc(=O)[nH]c(SCC(=O)N2CCN(C(c3ccccc3)c3ccccc3)CC2)n1,-0.28,2,74*,i,15,/
CCn1c(SCC(=O)Nc2ccc3c(c2)OCCO3)nnc1-c1c[nH]c2ccccc12,0.067,2,-1,i,60*,-2
Cc1ccc(-n2nc3c(c2NC(=O)/C=C\c2ccc4c(c2)OCO4)CSC3)c(C)c1,-0.61,5,24,i,99*,2
CC1=CC(C)(C)N(S(=O)(=O)c2ccc(C)cc2)c2cc(C)ccc21,0.7,21*,/,+,99*,/
COc1ccc(OC(=O)CCc2c[nH]c3ccccc23)cc1,0.2,2,-5,i,3,3
Cc1cc(NC(=O)CCCSc2nc(-c3ccco3)cc(C(F)(F)F)n2)n(-c2ccccc2)n1,1.3,2,35,i,18,-1
CCOC(=O)c1c(CN2CCN(c3ccccc3)CC2)oc2ccc(O)cc12,0.47,13*,81*,i,10,3
O=C(NCC1CCCO1)C(c1ccc(F)cc1)N(Cc1ccc2c(c1)OCO2)C(=O)c1ccc(CN2CCOCC2)o1 (stereo unspecified),-0.33,2,3,i,-2,0
Cn1cc(C(=O)NCc2cccs2)c(=O)c2cc(S(=O)(=O)N3CCCC3)ccc21,-0.18,4,-16,i,12,-2
O=C(CSc1nnc(-c2ccco2)o1)c1ccc(O)cc1O,1.4,4,38,i,3,0
O=C(O)CC/C(=C\c1ccccc1[N+](=O)[O-])c1nc2ccccc2s1,-0.77,6,19,i,-1,-3
CCN(c1ccccc1)S(=O)(=O)c1ccc(OC)c(NC(=O)CNC)c1,-0.44,8,23,i,7,2
N#CC1(Cc2ccccc2)c2ccccc2C=CN1C(=O)c1ccccc1 (stereo unspecified),-0.078,1,-7,i,82*,1

# Screens: PubChem BioAssay, several laboratories
